Results taken from ChEMBL document CHEMBL1146755, “Potent nonpeptide vasopressin receptor antagonists based on oxazino- and thiazinobenzodiazepine templates” (Bioorg Med Chem Lett, 2004).

Assays:
Vasopressin V1a receptor [1] = target: T1, Vasopressin V1a receptor (Homo sapiens, UniProt P37288); assay: Inhibition of [3H]AVP binding to recombinant human vasopressin V1a receptor
How it was run: (§1)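 Competition binding on membranes from HEK-293 cells transfected with recombinant human V1a or V2 receptor; Ki values reported in nM.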
Target sequence in this assay (P37288 whole entry): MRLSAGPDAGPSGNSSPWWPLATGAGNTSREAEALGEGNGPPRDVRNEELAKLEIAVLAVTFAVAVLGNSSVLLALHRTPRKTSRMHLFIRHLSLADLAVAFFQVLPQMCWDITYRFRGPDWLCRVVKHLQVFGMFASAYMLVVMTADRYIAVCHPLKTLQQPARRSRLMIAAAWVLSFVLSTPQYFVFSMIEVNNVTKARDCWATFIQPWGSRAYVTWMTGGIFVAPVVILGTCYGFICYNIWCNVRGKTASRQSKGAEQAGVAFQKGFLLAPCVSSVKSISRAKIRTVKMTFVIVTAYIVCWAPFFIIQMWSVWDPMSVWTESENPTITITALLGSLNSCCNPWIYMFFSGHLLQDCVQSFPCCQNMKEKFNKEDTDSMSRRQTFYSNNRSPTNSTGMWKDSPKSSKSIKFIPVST

Vasopressin V2 receptor [2] = target: T2, Vasopressin V2 receptor (Homo sapiens, UniProt P30518); assay: Inhibition of [3H]AVP binding to recombinant human vasopressin V2 receptor; how it was run: as §1
Vasopressin V2 receptor [3] = target: T2, Vasopressin V2 receptor; assay: Inhibition of 1 nM AVP-induced cAMP accumulation in cells expressing human vasopressin V2 receptor; format: functional
How it was run: (§2)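 HEK-293 cells expressing human receptor stimulated with 1 nM AVP; antagonism read as change in intracellular Ca2+ (V1a) or cAMP accumulation (V2).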

Vasopressin V1a receptor [4] = target: T1, Vasopressin V1a receptor; assay: Inhibition of [3H]AVP binding to recombinant human vasopressin V1a receptor at 100 nM
Target sequence in this assay (P37288 whole entry, looked up): as the sequence (P37288 whole entry) above

Vasopressin V1a receptor [5] = target: T1, Vasopressin V1a receptor; assay: Inhibition of [3H]AVP binding to recombinant human vasopressin V1a receptor at 1000 nM
Target sequence in this assay (P37288 whole entry, looked up): as the sequence (P37288 whole entry) above

Vasopressin V1a receptor [6] = target: T1, Vasopressin V1a receptor; assay: Inhibition of 1 nM AVP-induced calcium mobilisation in cells expressing human vasopressin V1a receptor; how it was run: as §2
Target sequence in this assay (P37288 whole entry): as above

T2 sequence (P30518 whole entry): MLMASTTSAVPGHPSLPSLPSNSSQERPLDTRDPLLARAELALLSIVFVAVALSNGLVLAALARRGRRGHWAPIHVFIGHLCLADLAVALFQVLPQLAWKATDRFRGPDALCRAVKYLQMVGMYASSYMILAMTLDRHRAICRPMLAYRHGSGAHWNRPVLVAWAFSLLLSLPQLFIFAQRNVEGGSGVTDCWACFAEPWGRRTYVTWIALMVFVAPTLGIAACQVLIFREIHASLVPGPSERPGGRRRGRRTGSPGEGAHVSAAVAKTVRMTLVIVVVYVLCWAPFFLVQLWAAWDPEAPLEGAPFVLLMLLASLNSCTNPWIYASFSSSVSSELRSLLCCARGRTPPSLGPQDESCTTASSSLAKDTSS

Ki (Vasopressin V1a receptor [1])	Ki (Vasopressin V2 receptor [2])	Ki (Vasopressin V2 receptor [3])	inhibition (Vasopressin V1a receptor [4])	inhibition (Vasopressin V1a receptor [5])	Ki (Vasopressin V1a receptor [6])	Compound
Not Active	17 nM	–	–	–	–	COc1ccc(-c2ccccc2)c(C(=O)Nc2ccc(C(=O)N3C[C@H]4COCCN4Cc4ccccc43)c(Cl)c2)c1
Not Active	18 nM	–	–	–	–	O=C(Nc1ccc(C(=O)N2CC3CSCCN3Cc3ccc(F)c(F)c32)cc1)c1ccccc1-c1ccccc1 (centres undefined)
–	3.7 nM	16 nM	69%	–	–	O=C(Nc1ccc(C(=O)N2C[C@H]3COCCN3Cc3ccccc32)cc1)c1ccccc1-c1ccccc1
–	11 nM	12 nM	–	62%	6400 nM	O=C(Nc1ccc(C(=O)N2C[C@H]3COCCN3Cc3ccccc32)c(Cl)c1)c1cc(F)ccc1-c1ccccc1
Not Active	15 nM	–	–	–	–	COc1cc(NC(=O)c2ccccc2-c2ccccc2)ccc1C(=O)N1CC2CSCCN2Cc2ccccc21 (centres undefined)
410 nM	3.7 nM	–	–	–	–	O=C(Nc1ccc(C(=O)N2CC3CSCCN3Cc3ccccc32)c(Cl)c1)c1ccc(F)cc1-c1ccccc1 (centres undefined)
250 nM	3.7 nM	17 nM	–	–	14000 nM	O=C(Nc1ccc(C(=O)N2C[C@H]3CSCCN3Cc3ccccc32)c(Cl)c1)c1ccccc1-c1ccccc1
490 nM	11 nM	–	–	–	–	O=C(Nc1ccc(C(=O)N2CC3CSCCN3Cc3ccccc32)c(Cl)c1)c1ccccc1-c1ccccc1 (centres undefined)
Not Active	10 nM	–	–	–	–	Cc1cc(NC(=O)c2ccccc2-c2ccccc2)ccc1C(=O)N1CC2CSCCN2Cc2ccccc21 (centres undefined)
44 nM	2.3 nM	23 nM	–	–	6000 nM	Cc1ccc(F)cc1C(=O)Nc1ccc(C(=O)N2Cc3cccn3Cc3ccccc32)c(Cl)c1 [LIXIVAPTAN]
18 nM	8 nM	23 nM	–	–	14000 nM	Cc1ccc2c(c1)N(C(=O)c1ccc(NC(=O)c3ccccc3-c3ccccc3)cc1)CC1CSCCN1C2 (centres undefined)
110 nM	3.2 nM	–	–	–	–	O=C(Nc1ccc(C(=O)N2CC3CSCCN3Cc3ccccc32)c(O)c1)c1ccccc1-c1ccccc1 (centres undefined)
Not Active	13 nM	70 nM	–	–	1900 nM	O=C(Nc1ccc(C(=O)N2C[C@H]3COCCN3Cc3ccccc32)c(Cl)c1)c1cc(O)ccc1-c1ccccc1
Not Active	1.9 nM	2 nM	–	–	700 nM	O=C(Nc1ccc(C(=O)N2C[C@H]3COCCN3Cc3ccccc32)c(Cl)c1)c1ccc(F)cc1-c1ccccc1
Not Active	65 nM	40 nM	–	–	1400 nM	O=C(Nc1ccc(C(=O)N2CC3CS(=O)(=O)CCN3Cc3ccccc32)cc1)c1ccccc1-c1ccccc1 (centres undefined)
Not Active	10 nM	–	–	–	–	O=C(Nc1ccc(C(=O)N2CC3CSCCN3Cc3cccc(Cl)c32)cc1)c1ccccc1-c1ccccc1 (centres undefined)

Ki (Vasopressin V1a receptor [1])	Ki (Vasopressin V2 receptor [2])	Ki (Vasopressin V2 receptor [3])	inhibition (Vasopressin V1a receptor [4])	inhibition (Vasopressin V1a receptor [5])	Ki (Vasopressin V1a receptor [6])	Compound
49 nM	–	–	–	–	8000 nM	O=C(Nc1ccc(C(=O)N2CC3CSCCN3Cc3ccccc32)cc1)c1ccccc1-c1ccccc1 (centres undefined)
Not Active	4.2 nM	11 nM	–	–	4200 nM	O=C(Nc1ccc(C(=O)N2C[C@H]3COCCN3Cc3ccccc32)c(Cl)c1)c1ccccc1-c1ccc(O)cc1
Not Active	3.7 nM	2 nM	–	–	3400 nM	COc1cccc(-c2ccccc2C(=O)Nc2ccc(C(=O)N3C[C@H]4COCCN4Cc4ccccc43)c(Cl)c2)c1
Not Active	9 nM	–	–	–	–	O=C(Nc1ccc(C(=O)N2CC3CSCCN3Cc3ccc(F)cc32)cc1)c1ccccc1-c1ccccc1 (centres undefined)
Not Active	60 nM	300 nM	–	–	14000 nM	Cc1ccc(F)cc1C(=O)Nc1ccc(C(=O)N2CC3CSCCN3Cc3ccccc32)c(Cl)c1 (centres undefined)
Not Active	4.2 nM	5 nM	–	–	1300 nM	COc1ccc(C(=O)Nc2ccc(C(=O)N3C[C@H]4COCCN4Cc4ccccc43)c(Cl)c2)c(-c2ccccc2)c1
24 nM	0.9 nM	4 nM	–	–	600 nM	O=C(Nc1ccc(C(=O)N2C[C@H]3COCCN3Cc3ccccc32)c(Cl)c1)c1ccccc1-c1ccccc1
30 nM	–	–	–	–	1600 nM	O=C(Nc1ccc(C(=O)N2C[C@H]3COCCN3Cc3ccccc32)c(Cl)c1)c1ccc(O)cc1-c1ccccc1
100 nM	2.8 nM	12 nM	–	–	2000 nM	Cc1ccc(F)cc1C(=O)Nc1ccc(C(=O)N2C[C@H]3COCCN3Cc3ccccc32)c(Cl)c1
Not Active	10 nM	–	–	–	–	O=C(Nc1ccc(C(=O)N2CC3CSCCN3Cc3ccccc32)c(F)c1)c1ccccc1-c1ccccc1 (centres undefined)
84 nM	–	–	–	–	1400 nM	O=C(Nc1ccc(C(=O)N2C[C@H]3CSCCN3Cc3ccccc32)cc1)c1ccccc1-c1ccccc1
640 nM	15 nM	170 nM	–	–	14000 nM	O=C(Nc1ccc(C(=O)N2CC3COCCN3Cc3ccccc32)c(Cl)c1)c1ccccc1-c1ccccc1 (single isomer, unassigned)
Not Active	5 nM	20 nM	–	–	11000 nM	O=C(Nc1ccc(C(=O)N2C[C@H]3COCCN3Cc3ccccc32)c(Cl)c1)c1ccccc1-c1cccc(O)c1
Not Active	2.8 nM	3 nM	–	–	1900 nM	COc1ccc(-c2ccccc2C(=O)Nc2ccc(C(=O)N3C[C@H]4COCCN4Cc4ccccc43)c(Cl)c2)cc1
290 nM	–	–	–	–	1300 nM	O=C(Nc1ccc(C(=O)N2C[C@@H]3CSCCN3Cc3ccccc32)cc1)c1ccccc1-c1ccccc1
Not Active	37 nM	70 nM	–	–	14000 nM	O=C(Nc1ccc(C(=O)N2CC3CSCCN3Cc3ccccc32)c(Cl)c1)c1cc(F)ccc1-c1ccccc1 (centres undefined)
